Assay results as given in ChEMBL document CHEMBL1275535, “Pharmacodynamic modeling of aminoglycosides against Pseudomonas aeruginosa and Acinetobacter baumannii: identifying dosing regimens to suppress resistance development” (2008).
Converted amounts (≈) assume the structure as drawn. The source made the active and inactive calls. No cut-off for these calls is given here.

Experiments:
[1] = tested on: Acinetobacter baumannii; experiment: Antibacterial activity against Acinetobacter baumannii ATCC BAA 747 after 24 hrs by modified broth macrodilution method; type: functional; details: ATCC BAA 747, 24 h
How it was run: (§1)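 Ca-MHB broth macrodilution per modified CLSI method, with serial twofold aminoglycoside dilutions and about 5 x 10^5 CFU/ml final inoculum from isolates subcultured twice on 5% blood agar. MIC was the lowest concentration with no visible growth after 24 h at 35°C in ambient air. Run in duplicate and repeated on at least one separate day.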

[2] = tested on: Acinetobacter baumannii; experiment: Bactericidal activity against Acinetobacter baumannii ATCC BAA 747 assessed as growth rate constant for the bacterial population by time-kill study; type: functional
How it was run: (§2)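 24-h time-kill data at a baseline inoculum of 10^7 CFU/ml were fitted to a mathematical model of a heterogeneous population. The fit ran in two steps. Growth rate (Kg) and maximal population size came from placebo control experiments. Those estimates were then held fixed while the kill-function parameters (maximal kill rate, concentration for 50% of maximal kill) were fitted to all active-treatment data together.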

[3] = tested on: Acinetobacter baumannii; experiment: Bactericidal activity against Acinetobacter baumannii ATCC BAA 747 assessed as maximum population size by time-kill study; type: functional; how it was run: as §2
[4] = tested on: Acinetobacter baumannii; experiment: Bactericidal activity against Acinetobacter baumannii ATCC BAA 747 assessed as maximal kill rate constant for the bacterial population by time-kill study; type: functional; how it was run: as §2
[5] = tested on: Acinetobacter baumannii; experiment: Bactericidal activity against Acinetobacter baumannii ATCC BAA 747 assessed as concentration to achieve 50% of the maximal kill rate for the bacterial population by time-kill study; type: functional; how it was run: as §2
[6] = tested on: Acinetobacter baumannii; experiment: Bactericidal activity against Acinetobacter baumannii ATCC BAA 747 at >16 mg/liter after 2 hrs by time-kill study; type: functional, organism-based
[7] = tested on: Pseudomonas aeruginosa; experiment: Ratio of Cmax to MIC for Pseudomonas aeruginosa ATCC 27853 in PK/PD model at 1500 mg administered every 12 hrs; type: functional
[8] = tested on: Pseudomonas aeruginosa; experiment: Ratio of Cmax to MIC for Pseudomonas aeruginosa ATCC 27853 in PK/PD model at 2000 mg administered every 24 hrs; type: functional
[9] = tested on: Pseudomonas aeruginosa; experiment: Antibacterial activity against Pseudomonas aeruginosa ATCC 27853 after 24 hrs by modified broth macrodilution method; type: functional, organism-based; how it was run: as §1
[10] = tested on: Pseudomonas aeruginosa; experiment: Bactericidal activity against Pseudomonas aeruginosa ATCC 27853 assessed as growth rate constant for the bacterial population by time-kill study; type: functional, organism-based
How it was run: (§3)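 Parameters were fitted by mathematical modeling to 24 h time-kill data with gentamicin at 0 to 32 mg/liter and a baseline inoculum of 10^7 CFU/ml. Intrinsic growth rate (Kg) and maximal population size came from placebo controls. Kill-function parameters were then fitted to all active-treatment data simultaneously.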

[11] = tested on: Pseudomonas aeruginosa; experiment: Bactericidal activity against Pseudomonas aeruginosa ATCC 27853 assessed as maximum population size by time-kill study; type: functional, organism-based; how it was run: as §3
[12] = tested on: Pseudomonas aeruginosa; experiment: Bactericidal activity against Pseudomonas aeruginosa ATCC 27853 assessed as maximal kill rate constant for the bacterial population by time-kill study; type: functional, organism-based; how it was run: as §3
[13] = tested on: Pseudomonas aeruginosa; experiment: Bactericidal activity against Pseudomonas aeruginosa ATCC 27853 assessed as concentration to achieve 50% of the maximal kill rate for the bacterial population by time-kill study; type: functional, organism-based; how it was run: as §3

Molecule | MBC [1] [µg/mL] | MIC [1] [µg/mL] | Activity [2] [h⁻¹] | Activity [3] [×10⁸ CFU/ml] | Activity [4] [h⁻¹] | C50k [5] [mg/L] | Activity [6] | Ratio [7] | Ratio [8] | MBC [9] [mg/L] | MIC [9] [µg/mL] | Activity [10] [h⁻¹] | Activity [11] [×10⁸ CFU/ml] | Activity [12] [h⁻¹] | C50k [13] [mg/L]
NCC[C@H](O)C(=O)N[C@@H]1C[C@H](N)[C@@H](O[C@H]2O[C@H](CN)[C@@H](O)[C@H](O)[C@H]2O)[C@H](O)[C@H]1O[C@H]1O[C@H](CO)[C@@H](O)[C@H](N)[C@H]1O [AMIKACIN] | 8 (≈ 13.7 µM) | 4 (≈ 6.83 µM) | 0.55 | 6.62 | 27.81 | 1.56 | Active | 13 | 20 | – | – | – | – | – | –
GENTAMICIN | – | – | – | – | – | – | – | 36 | 30 | 2 | 2 | 0.48 | 9.8 | 4.68 | 0.72
